Laboratory results published in BindingDB's records for doi:10.1016/j.bmc.2009.05.079 (Universidad De Valencia, 2009).

Molecular target: D(2) dopamine receptor (Rattus norvegicus, UniProt P61169)
Test: Displacement of [3H]raclopride from dopamine D2 receptor in Wistar rat striatal membrane by liquid scintillation counting
Method in brief: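 Female Wistar rat striatal membranes were washed at 49,000g and resuspended in Tris-ions buffer, pH 7.4. [3H]-raclopride displacement was read by filtration, cold-buffer washes and scintillation counting. Ki was derived using KD 1,25 nM; 3–6 independent determinations in duplicate, mean SEM.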

Sequence of D(2) dopamine receptor (P61169 whole entry): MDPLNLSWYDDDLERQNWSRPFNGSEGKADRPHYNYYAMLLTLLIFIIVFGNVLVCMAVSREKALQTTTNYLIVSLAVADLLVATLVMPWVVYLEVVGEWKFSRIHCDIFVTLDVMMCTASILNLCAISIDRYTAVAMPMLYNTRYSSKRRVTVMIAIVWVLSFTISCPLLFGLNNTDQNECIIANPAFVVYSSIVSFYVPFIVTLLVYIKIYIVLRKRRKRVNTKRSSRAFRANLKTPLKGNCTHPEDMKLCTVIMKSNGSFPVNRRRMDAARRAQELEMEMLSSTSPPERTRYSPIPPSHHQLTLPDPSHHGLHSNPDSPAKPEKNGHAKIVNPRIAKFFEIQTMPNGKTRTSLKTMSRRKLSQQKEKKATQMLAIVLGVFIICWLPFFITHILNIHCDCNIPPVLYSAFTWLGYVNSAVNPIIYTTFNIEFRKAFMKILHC

CCCCC1NCCc2cc(Cl)c(O)cc21 (stereo unspecified) [1-Butyl-6-chloro-7-hydroxy-1,2,3,4-tetrahydroisoquinoline]
Ki: 0.076 µM
